Laboratory results as given in ChEMBL document CHEMBL1806473, “Structure-based optimization of click-based histone deacetylase inhibitors” (Eur J Med Chem, 2011).

Legend:
SR [1] = assay: Antiproliferative activity against human SR cells by SRB assay; assay type: functional
Summary of the method: (§1)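 Cell growth was tested in the NIH in vitro disease-oriented human tumor cell line screen, which NCI ran for these compounds. Compounds were tested at five concentrations (100, 10, 1.0, 0.1 and 0.01 μM), and growth was read by SRB signal. GI50 is the drug concentration that reduces growth of treated cells to half that of control cells during drug incubation.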

OVCAR-5 [2] = assay: Antiproliferative activity against human OVCAR5 cells by SRB assay; assay type: functional
Summary of the method: (§2)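 Tested in the NCI in vitro human tumor cell line screen, run by the National Cancer Institute. Each compound was given at five concentrations (100, 10, 1.0, 0.1 and 0.01 μM). GI50 is the drug concentration that reduces growth of treated cells to half that of control cells during drug incubation, judged from the SRB signal.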

NCI-H460 [3] = assay: Cytotoxicity against human NCI-H460 cells; assay type: cell-based
UACC-62 = assay: Cytotoxicity against human UACC62 cells; assay type: cell-based
Summary of the method: (§3)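 Screened by NCI in its in vitro disease-oriented human tumour cell line panel. Compounds tested at five concentrations (100, 10, 1.0, 0.1 and 0.01 μM). Growth read by sulforhodamine B (SRB) signal. GI50 is the concentration reducing growth of treated cells to half that of control cells during the drug incubation.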

HOP-92 [4] = assay: Cytotoxicity against human HOP92 cells; assay type: cell-based
HOP-92 [5] = assay: Antiproliferative activity against human HOP92 cells by SRB assay; assay type: functional; summary of the method: as §2
SN12C = assay: Antiproliferative activity against human SN12C cells by SRB assay; assay type: functional; summary of the method: as §2
HCC 2998 [6] = assay: Antiproliferative activity against human HCC2998 cells by SRB assay; assay type: functional; summary of the method: as §2
T47D = assay: Antiproliferative activity against human T47D cells by SRB assay; assay type: functional; summary of the method: as §1
CCRF-CEM = assay: Antiproliferative activity against human CCRF-CEM cells by SRB assay; assay type: functional; summary of the method: as §2
OVCAR-5 [7] = assay: Cytotoxicity against human OVCAR5 cells; assay type: cell-based
Summary of the method: (§4)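 Tested in the NCI in vitro disease-oriented human tumour cell line screen, with screening performed by NCI. Growth was read by SRB signal over the drug incubation period at five concentrations: 100, 10, 1.0, 0.1 and 0.01 μM. GI50 is the concentration that reduces growth of treated cells to half that of control cells.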

ACHN [8] = assay: Cytotoxicity against human ACHN cells; assay type: cell-based
K562 [9] = assay: Antiproliferative activity against human K562 cells by SRB assay; assay type: functional; summary of the method: as §2
BT-549 [10] = assay: Antiproliferative activity against human BT549 cells by SRB assay; assay type: functional; summary of the method: as §2
NCI/ADR-RES [11] = assay: Antiproliferative activity against human NCI/ADR-RES cells by SRB assay; assay type: functional; summary of the method: as §2
SW-620 = assay: Cytotoxicity against human SW620 cells; assay type: cell-based; summary of the method: as §3
HCT-116 [12] = assay: Cytotoxicity against human HCT116 cells; assay type: cell-based; summary of the method: as §4
PC-3 = assay: Antiproliferative activity against human PC3 cells by SRB assay; assay type: functional; summary of the method: as §2
SNB-75 [13] = assay: Cytotoxicity against human SNB75 cells; assay type: cell-based; summary of the method: as §3
BT-549 [14] = assay: Cytotoxicity against human BT549 cells; assay type: cell-based
[15] = Antiproliferative activity against human Hs 578T cells by SRB assay; assay type: functional; summary of the method: as §2
RPMI-8226 = assay: Antiproliferative activity against human RPMI8226 cells by SRB assay; assay type: functional; summary of the method: as §2
K562 [16] = assay: Cytotoxicity against human K562 cells; assay type: cell-based
IGROV-1 = assay: Cytotoxicity against human IGROV1 cells; assay type: cell-based
SK-OV-3 = assay: Antiproliferative activity against human SKOV3 cells by SRB assay; assay type: functional; summary of the method: as §2
SF-539 = assay: Cytotoxicity against human SF539 cells; assay type: cell-based; summary of the method: as §4
A549 [17] = assay: Antiproliferative activity against human A549 cells by SRB assay; assay type: functional; summary of the method: as §2
MDA-MB-435 = assay: Cytotoxicity against human MDA-MB-435 cells; assay type: cell-based
ACHN [18] = assay: Antiproliferative activity against human ACHN cells by SRB assay; assay type: functional; summary of the method: as §2
OVCAR-3 = assay: Antiproliferative activity against human OVCAR3 cells by SRB assay; assay type: functional; summary of the method: as §2
RXF 393 = assay: Cytotoxicity against human RXF393 cells; assay type: cell-based; summary of the method: as §4
NCI-H322M = assay: Cytotoxicity against human NCI-H322M cells; assay type: cell-based
Malme-3M = assay: Cytotoxicity against human MALME-3M cells; assay type: cell-based; summary of the method: as §4
U-251 [19] = assay: Antiproliferative activity against human U251 cells by SRB assay; assay type: functional; summary of the method: as §1
A549 [20] = assay: Cytotoxicity against human A549 cells; assay type: cell-based; summary of the method: as §4
U-251 [21] = assay: Cytotoxicity against human U251 cells; assay type: cell-based; summary of the method: as §3
COLO 205 = assay: Cytotoxicity against human COLO205 cells; assay type: cell-based; summary of the method: as §4
LOX IMVI = assay: Cytotoxicity against human LOXIMVI cells; assay type: cell-based
HOP-62 = assay: Antiproliferative activity against human HOP62 cells by SRB assay; assay type: functional; summary of the method: as §2
SK-MEL-2 = assay: Antiproliferative activity against human SK-MEL-2 cells by SRB assay; assay type: functional; summary of the method: as §2
SF-268 = assay: Antiproliferative activity against human SF268 cells by SRB assay; assay type: functional; summary of the method: as §2
SF-295 = assay: Cytotoxicity against human SF295 cells; assay type: cell-based; summary of the method: as §4
DU-145 = assay: Cytotoxicity against human DU145 cells; assay type: cell-based; summary of the method: as §4
HL-60(TB) = assay: Antiproliferative activity against human HL-60(TB) cells by SRB assay; assay type: functional; summary of the method: as §4
HCC 2998 [22] = assay: Cytotoxicity against human HCC2998 cells; assay type: cell-based; summary of the method: as §4
HCT-116 [23] = assay: Antiproliferative activity against human HCT116 cells by SRB assay; assay type: functional; summary of the method: as §2
OVCAR-4 = assay: Cytotoxicity against human OVCAR4 cells; assay type: cell-based
NCI/ADR-RES [24] = assay: Cytotoxicity against human NCI/ADR-RES cells; assay type: cell-based; summary of the method: as §4
NCI-H226 = assay: Cytotoxicity against human NCI-H226 cells; assay type: cell-based
NCI-H460 [25] = assay: Antiproliferative activity against human NCI-H460 cells by SRB assay; assay type: functional; summary of the method: as §2
SK-MEL-5 = assay: Antiproliferative activity against human SK-MEL-5 cells by SRB assay; assay type: functional; summary of the method: as §2
SNB-75 [26] = assay: Antiproliferative activity against human SNB75 cells by SRB assay; assay type: functional; summary of the method: as §1
SR [27] = assay: Cytotoxicity against human SR cells; assay type: cell-based; summary of the method: as §3
UO-31 = assay: Antiproliferative activity against human UO31 cells by SRB assay; assay type: functional; summary of the method: as §1
MOLT-4 = assay: Cytotoxicity against human MOLT4 cells; assay type: cell-based
MCF7 = assay: Antiproliferative activity against human MCF7 cells by SRB assay; assay type: functional; summary of the method: as §2
HT-29 = assay: Antiproliferative activity against human HT-29 cells by SRB assay; assay type: functional; summary of the method: as §2

Compound: O=C(/C=C/c1cn(C(/C=C/c2ccccc2)Cc2ccccc2)nn1)NO (configuration not stated)
- GI50 (SR [1]): 624 nM
- GI50 (OVCAR-5 [2]): 426 nM
- LC50 (NCI-H460 [3]): 27.2 µM
- LC50 (UACC-62): 6.34 µM
- LC50 (HOP-92 [4]): 11.6 µM
- GI50 (HOP-92 [5]): 1080 nM
- GI50 (SN12C): 2340 nM
- GI50 (HCC 2998 [6]): 1240 nM
- GI50 (T47D): 411 nM
- GI50 (CCRF-CEM): 320 nM
- LC50 (OVCAR-5 [7]): 22.3 µM
- LC50 (ACHN [8]): 13.7 µM
- GI50 (K562 [9]): 1050 nM
- GI50 (BT-549 [10]): 1620 nM
- GI50 (NCI/ADR-RES [11]): 342 nM
- LC50 (SW-620): 13.6 µM
- LC50 (HCT-116 [12]): 5.97 µM
- GI50 (PC-3): 1520 nM
- LC50 (SNB-75 [13]): 9.83 µM
- LC50 (BT-549 [14]): > 100 µM
- GI50 [15]: 934 nM
- GI50 (RPMI-8226): 743 nM
- LC50 (K562 [16]): > 100 µM
- LC50 (IGROV-1): 8.18 µM
- GI50 (SK-OV-3): 1980 nM
- LC50 (SF-539): 6.91 µM
- GI50 (A549 [17]): 1410 nM
- LC50 (MDA-MB-435): 15.7 µM
- GI50 (ACHN [18]): 1230 nM
- GI50 (OVCAR-3): 1160 nM
- LC50 (RXF 393): 7.61 µM
- LC50 (NCI-H322M): 46.7 µM
- LC50 (Malme-3M): 28.6 µM
- GI50 (U-251 [19]): 948 nM
- LC50 (A549 [20]): 64.6 µM
- LC50 (U-251 [21]): 5.84 µM
- LC50 (COLO 205): 8 µM
- LC50 (LOX IMVI): 4.62 µM
- GI50 (HOP-62): 1440 nM
- GI50 (SK-MEL-2): 1890 nM
- GI50 (SF-268): 1220 nM
- LC50 (SF-295): 6.56 µM
- LC50 (DU-145): 46.3 µM
- GI50 (HL-60(TB)): 670 nM
- LC50 (HCC 2998 [22]): 6.12 µM
- GI50 (HCT-116 [23]): 382 nM
- LC50 (OVCAR-4): 61.6 µM
- LC50 (NCI/ADR-RES [24]): > 100 µM
- LC50 (NCI-H226): 46.8 µM
- GI50 (NCI-H460 [25]): 1040 nM
- GI50 (SK-MEL-5): 879 nM
- GI50 (SNB-75 [26]): 258 nM
- LC50 (SR [27]): > 100 µM
- GI50 (UO-31): 650 nM
- LC50 (MOLT-4): > 100 µM
- GI50 (MCF7): 1210 nM
- GI50 (HT-29): 547 nM

Compound: CC(/C=C/c1ccccc1)n1cc(/C=C/C(=O)NO)nn1 (configuration not stated)
- GI50 (SR [1]): 385 nM
- GI50 (OVCAR-5 [2]): 488 nM
- LC50 (NCI-H460 [3]): 42.7 µM
- LC50 (UACC-62): 7.99 µM
- LC50 (HOP-92 [4]): 7.53 µM
- GI50 (HOP-92 [5]): 677 nM
- GI50 (SN12C): 1290 nM
- GI50 (HCC 2998 [6]): 927 nM
- GI50 (T47D): 667 nM
- GI50 (CCRF-CEM): 442 nM
- LC50 (OVCAR-5 [7]): > 100 µM
- LC50 (ACHN [8]): 5.86 µM
- GI50 (K562 [9]): 355 nM
- GI50 (BT-549 [10]): 2110 nM
- LC50 (SW-620): 5.15 µM
- LC50 (HCT-116 [12]): 3.81 µM
- GI50 (PC-3): 890 nM
- LC50 (SNB-75 [13]): 33.9 µM
- LC50 (BT-549 [14]): > 100 µM
- GI50 [15]: 692 nM
- GI50 (RPMI-8226): 407 nM
- LC50 (K562 [16]): > 100 µM
- LC50 (IGROV-1): 5.74 µM
- GI50 (SK-OV-3): 1170 nM
- LC50 (SF-539): 4.61 µM
- GI50 (A549 [17]): 1470 nM
- LC50 (MDA-MB-435): 30.8 µM
- GI50 (ACHN [18]): 765 nM
- GI50 (OVCAR-3): 1130 nM
- LC50 (RXF 393): > 100 µM
- LC50 (NCI-H322M): > 100 µM
- LC50 (Malme-3M): 51.9 µM
- GI50 (U-251 [19]): 777 nM
- LC50 (A549 [20]): > 100 µM
- LC50 (U-251 [21]): 4.5 µM
- LC50 (COLO 205): 5.2 µM
- LC50 (LOX IMVI): 4.12 µM
- GI50 (HOP-62): 1340 nM
- GI50 (SK-MEL-2): 614 nM
- GI50 (SF-268): 1510 nM
- LC50 (SF-295): > 100 µM
- LC50 (DU-145): > 100 µM
- GI50 (HL-60(TB)): 269 nM
- LC50 (HCC 2998 [22]): 6.91 µM
- GI50 (HCT-116 [23]): 341 nM
- LC50 (OVCAR-4): 18.3 µM
- LC50 (NCI-H226): 71.4 µM
- GI50 (NCI-H460 [25]): 612 nM
- GI50 (SK-MEL-5): 573 nM
- GI50 (SNB-75 [26]): 924 nM
- LC50 (SR [27]): > 100 µM
- GI50 (UO-31): 549 nM
- LC50 (MOLT-4): > 100 µM
- GI50 (MCF7): 1160 nM
- GI50 (HT-29): 325 nM
